Data taken from ChEMBL document CHEMBL3244411, “A new warfarin metabolite: structure and function” (J Med Chem, 1978).
The source made the active and inactive calls.

Key:
[1] = Drug metabolism in PCN-induced rat liver microsomes assessed as cytochrome P450-mediated 4-oxo-3-(3-oxo-1-phenylbut-1-enyl)-4H-chromen-2-olate metabolite formation at 0.15 mmol measured under basic conditions by LC-UV analysis in presence of cumene hydroperoxide; type: ADME
In short: (§1)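 Liver microsomes from PCN-induced rats (100 mg/kg/day ip in corn oil for 3 days), 200 mL at 2.0 mg protein/mL in TES–MgCl2, pH 7.4, with (R)-warfarin sodium 1.5 × 10^-4 mol. Preincubated 5 min at 37 °C with shaking, started with cumene hydroperoxide 1.6 × 10^-4 mol, given a second equal addition at 10 min, stopped at 30 min on ice. Product isolated by preparative C18 LC.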

[2] = Drug metabolism in rat liver microsomes assessed as cytochrome P450-mediated 4-hydroxy-3-(3-oxo-1-phenyl-1-butenyl)-2H-1-benzopyran-2-one metabolite formation measured for 10 mins by LC-UV analysis; type: ADME
In short: (§2)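 Time course with (S)-warfarin in uninduced rat liver microsomes (cytochrome P-450 1.0 nmol/mg protein; protein 2 mg/mL) at 37 °C and pH 7.4. NADPH-supported TES–MgCl2 incubation, with products quantified by LC. Single determination from a pool of five rats.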

[3] = Drug metabolism in rat liver microsomes assessed as cytochrome P450-mediated 6-hydroxywarfarin metabolite formation measured after 10 mins by LC-UV analysis; type: ADME; in short: as §2
[4] = Drug metabolism in rat liver microsomes assessed as cytochrome P450-mediated 7-hydroxywarfarin metabolite formation measured after 10 mins by LC-UV analysis; type: ADME; in short: as §2
[5] = Drug metabolism in phenobarbital-induced rat liver microsomes assessed as cytochrome P450-mediated 4-hydroxy-3-(3-oxo-1-phenyl-1-butenyl)-2H-1-benzopyran-2-one metabolite formation at 3 umol measured per nmol of CYP450 under acidic conditions by LC-UV analysis in presence of cumene hydroperoxide; type: ADME
In short: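 Phenobarbital-induced rat liver microsomes (100 mg/kg/day ip for 3 days) with 8.0 mg protein and warfarin sodium 3.0 × 10^-6 mol in 4.0 mL TES–MgCl2 buffer, pH 7.4, at 37 °C. No NADPH generating system; started with cumene hydroperoxide 3.3 × 10^-5 mol and stopped after 5 min. Products quantified by LC against external standards.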

[6] = Drug metabolism in rat liver microsomes assessed as cytochrome P450-mediated 4'-hydroxywarfarin metabolite formation measured for 10 mins by LC-UV analysis; type: ADME; in short: as §2
[7] = Drug metabolism in PCN-induced rat liver microsomes assessed as cytochrome P450-mediated 4-hydroxy-3-(3-oxo-1-phenyl-1-butenyl)-2H-1-benzopyran-2-one metabolite formation at 0.15 mmol measured per nmol of CYP450 under acidic conditions by LC-UV analysis in presence of cumene hydroperoxide; type: ADME; in short: as §1
[8] = Drug metabolism in rat liver microsomes assessed as cytochrome P450-mediated 4'-hydroxywarfarin metabolite formation measured after 10 mins by LC-UV analysis; type: ADME; in short: as §2
[9] = Drug metabolism in rat liver microsomes assessed as cytochrome P450-mediated 4-hydroxy-3-(3-oxo-1-phenyl-1-butenyl)-2H-1-benzopyran-2-one metabolite formation measured after 10 mins by LC-UV analysis; type: ADME; in short: as §2
[10] = Drug metabolism in rat liver microsomes assessed as cytochrome P450-mediated 7-hydroxywarfarin metabolite formation measured for 10 mins by LC-UV analysis; type: ADME; in short: as §2
[11] = Drug metabolism in rat liver microsomes assessed as cytochrome P450-mediated 6-hydroxywarfarin metabolite formation measured for 10 mins by LC-UV analysis; type: ADME; in short: as §2
[12] = Activity at cytochrome P450 in PCN-induced rat liver microsomes treated with (R)-warfarin at 0.15 mmol measured under basic conditions by LC-UV analysis in presence of cumene hydroperoxide; type: ADME
In short: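 PCN-induced rat liver microsomes (PCN 100 mg/kg/day ip in corn oil for 3 days; killed 24 h after last dose): 200 mL of microsomes at 2.0 mg protein/mL in TES-MgCl2 buffer pH 7.4, with (R)-warfarin sodium 1.5 × 10^-4 mol. Shaken 5 min at 37 °C, then started with cumene hydroperoxide 1.6 × 10^-4 mol, re-added at 10 min, stopped at 30 min on ice. Product collected by preparative C18 LC.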

[13] = Activity at cytochrome P450 in phenobarbital-induced rat liver microsomes treated with (S)-warfarin at 3 umol measured under basic conditions by LC-UV analysis in presence of NADPH; type: ADME
In short: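 Phenobarbital induction: 100 mg/kg/day ip in saline for 3 days, microsomes isolated 24 h after the last dose. Incubation in 4.0 mL 0.01 M TES-0.002 M MgCl2, pH 7.4, with warfarin sodium 1.0 mg (3.0 × 10^-6 mol), NADP 1.25 μmol, glucose 6-phosphate 62.1 μmol and 8.0 mg microsomal protein. Preincubated 1.0 min at 37 °C, started with G6P dehydrogenase 5.0 units, stopped after 10 min by filtration. Metabolites quantified by LC against external standards.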

[14] = Activity at cytochrome P450 in rat liver microsomes treated with (S)-warfarin at 3 umol measured under basic conditions by LC-UV analysis in presence of NADPH; type: ADME
In short: (§3)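 Male Wistar rat hepatic microsomes, 8.0 mg protein in 4.0 mL 0.01 M TES-0.002 M MgCl2, pH 7.4. Enantiopure warfarin sodium 1.0 mg (3.0 × 10^-6 mol) with an NADPH-generating system (NADP 1.25 μmol, glucose 6-phosphate 62.1 μmol). Preincubated 1.0 min at 37 °C, started with G6P dehydrogenase 5.0 units, stopped after 10 min by filtration. Metabolites separated and quantified by LC against external standards.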

Salmonella typhimurium [15] = test: Mutagenicity in Salmonella typhimurium TA98 by Ames test in presence of liver microsomes; type: toxicity, organism-based; conditions: salmonella enterica subsp. enterica serovar typhimurium
Salmonella typhimurium [16] = test: Mutagenicity in Salmonella typhimurium TA1537 by Ames test; type: toxicity, organism-based; conditions: salmonella enterica subsp. enterica serovar typhimurium
[17] = Activity at cytochrome P450 in rat liver microsomes treated with (S)-warfarin measured for 10 mins by LC-UV analysis; type: ADME; in short: as §3
Rattus norvegicus [18] = test: Antagonism of intrinsic coagulation factor-9 synthesis in rat plasma at 100 mg/kg, ip measured after 12 hrs; type: functional, organism-based; set-up: dose 100 mg/kg
In short: (§4)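 Six rats per group given 100 mg/kg ip, as sodium salt in saline or as free acid in corn oil. At 12 h, rats were anesthetized and blood drawn from the posterior vena cava into 3.8% trisodium citrate; plasma was taken at 2000g for 10 min. Clotting measured by one-stage fibrometer assay, and individual factors by a published method. Controls received vehicle or racemic warfarin sodium at 10 mg/kg ip.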

Rattus norvegicus [19] = test: Antagonism of extrinsic coagulation factor-2 synthesis in rat plasma at 100 mg/kg, ip measured after 12 hrs; type: functional, organism-based; set-up: dose 100 mg/kg; in short: as §4
Rattus norvegicus [20] = test: Toxicity in ip dosed rat; type: organism-based; conditions: in vivo
Rattus norvegicus [21] = test: Effect on fibrinogen level in rat plasma at 100 mg/kg, ip measured after 24 hrs; type: functional, organism-based; set-up: dose 100 mg/kg
Salmonella typhimurium [22] = test: Mutagenicity in Salmonella typhimurium TA100 by Ames test; type: toxicity, organism-based; conditions: salmonella enterica subsp. enterica serovar typhimurium
[23] = Activity at cytochrome P450 in PCN-induced rat liver microsomes treated with (R)-warfarin at 0.15 mmol measured under acidic conditions by LC-UV analysis in presence of cumene hydroperoxide; type: ADME; in short: as §1
Liver microsome = test: Drug metabolism in rat liver microsomes by LC-UV analysis; type: ADME
Rattus norvegicus [24] = test: Antagonism of intrinsic coagulation factor-8 synthesis in rat plasma at 100 mg/kg, ip measured after 12 hrs; type: functional, organism-based; set-up: dose 100 mg/kg; in short: as §4
Salmonella typhimurium [25] = test: Mutagenicity in Salmonella typhimurium TA100 by Ames test in presence of liver microsomes; type: toxicity, organism-based; conditions: salmonella enterica subsp. enterica serovar typhimurium
Salmonella typhimurium [26] = test: Mutagenicity in Salmonella typhimurium TA98 by Ames test; type: toxicity, organism-based; conditions: salmonella enterica subsp. enterica serovar typhimurium
Salmonella typhimurium [27] = test: Mutagenicity in Salmonella typhimurium TA1535 by Ames test; type: toxicity, organism-based; conditions: salmonella enterica subsp. enterica serovar typhimurium
Rattus norvegicus [28] = test: Anticoagulant activity in rat plasma at 100 mg/kg, ip measured after 12 hrs by one-stage clotting assay; type: functional, organism-based; set-up: dose 100 mg/kg; in short: as §4
[29] = Activity at cytochrome P450 in rat liver microsomes treated with (R)-warfarin measured for 10 mins by LC-UV analysis; type: ADME; in short: as §3
Rattus norvegicus [30] = test: Antagonism of extrinsic coagulation factor-7 synthesis in rat plasma at 100 mg/kg, ip measured after 12 hrs; type: functional, organism-based; set-up: dose 100 mg/kg; in short: as §4
Rattus norvegicus [31] = test: Antagonism of extrinsic coagulation factor-10 synthesis in rat plasma at 100 mg/kg, ip measured after 12 hrs; type: functional, organism-based; set-up: dose 100 mg/kg; in short: as §4
[32] = Activity at cytochrome P450 in phenobarbital-induced rat liver microsomes treated with (S)-warfarin at 3 umol measured under acidic conditions by LC-UV analysis in presence of NADPH; type: ADME
In short: (§5)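 Male Wistar rat liver microsomes, uninduced or phenobarbital-induced (100 mg/kg/day ip in saline for 3 days, harvested 24 h after the last dose). Per 4.0 mL of 0.01 M TES–0.002 M MgCl2, pH 7.4: (R)- or (S)-warfarin sodium 3.0 × 10^-6 mol, NADP 1.25 µmol, glucose 6-phosphate 62.1 µmol, 8.0 mg protein. Preincubated 1.0 min at 37 °C, started with yeast G6P dehydrogenase (5.0 units), stopped by filtration after 10 min. Products quantified by LC against external standards.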

Salmonella typhimurium [33] = test: Mutagenicity in Salmonella typhimurium TA1537 by Ames test in presence of liver microsomes; type: toxicity, organism-based; conditions: salmonella enterica subsp. enterica serovar typhimurium
[34] = Activity at cytochrome P450 in rat liver microsomes treated with (S)-warfarin at 3 umol measured under acidic conditions by LC-UV analysis in presence of NADPH; type: ADME; in short: as §5
Salmonella typhimurium [35] = test: Mutagenicity in Salmonella typhimurium TA1535 by Ames test in presence of liver microsomes; type: toxicity, organism-based; conditions: salmonella enterica subsp. enterica serovar typhimurium

CC(=O)C[C@H](c1ccccc1)c1c(O)c2ccccc2oc1=O
metabolite_detected: Drug metabolism [1] | Drug metabolism [2] | Drug metabolism [3] | Drug metabolism [4] | Drug metabolism [6] | Drug metabolism [8] | Drug metabolism [10] | Drug metabolism [11]
0.15 nmol/min: Drug metabolism [5]
0.423 nmol/min: Drug metabolism [7]
metabolite_notdetected: Drug metabolism [9]

CC(=O)/C=C(\c1ccccc1)c1c(O)oc2ccccc2c1=O
metabolite_detected: Drug metabolism [12] | Drug metabolism [13] | Drug metabolism [14]

CC(=O)CC(c1ccccc1)c1c(O)c2ccccc2oc1=O (stereo unspecified) [WARFARIN]
Non-toxic: Activity (Salmonella typhimurium [15]) | Activity (Salmonella typhimurium [16]) | Activity (Rattus norvegicus [20]) | Activity (Salmonella typhimurium [22]) | Activity (Salmonella typhimurium [25]) | Activity (Salmonella typhimurium [26]) | Activity (Salmonella typhimurium [27]) | Activity (Salmonella typhimurium [33]) | Activity (Salmonella typhimurium [35])
metabolite_notdetected: Drug metabolism (Liver microsome)
metabolite_detected: Drug metabolism [17] | Drug metabolism [23] | Drug metabolism [29] | Drug metabolism [32] | Drug metabolism [34]
inactive: inhibition (Rattus norvegicus [18]) | inhibition (Rattus norvegicus [19]) | Activity (Rattus norvegicus [21]) | inhibition (Rattus norvegicus [24]) | Activity (Rattus norvegicus [28]) | inhibition (Rattus norvegicus [30]) | inhibition (Rattus norvegicus [31])
